A value given as a limit tells only on which side of the number the result lay.

For assay [1], the system named is B16. In words: Inhibition of alpha-MSH-induced melanin synthesis in mouse B16 cells grown in a 5% CO2-95% air atmosphere at 10 uM after 3 days. The format is functional. As to conditions: B16, 72 h. In short, it runs like this:
(§1)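 Mouse B16 melanoma cells seeded at 2.5×10^3 per well in DMEM with 10% FBS and grown 1 day at 37 °C. α-MSH was added together with compound at various concentrations, then cells were incubated 3 days at 37 °C. Absorbance at 405 nm was read against a synthetic melanin standard curve (melanin dissolved in 0.85 N KOH). IC50 is the mean of triplicate determinations.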

Assay [2] relates to Radical scavenging activity. The assay can be described thus: Antioxidant activity assessed as DPPH free radical scavenging activity at 100 uM after 30 mins. It counts as functional. In short, it runs like this:
(§2)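 Compounds in ethanol mixed 1:1 by volume with 200 µM DPPH stock (stock concentration). Shaken 30 min at room temperature, absorbance read at 517 nm. Percent scavenging taken against DPPH without compound, blank-corrected. Screening done at 100 µM final. […] Triplicate runs, vitamin C as positive control.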

Assay [3] has as its target T1, Tyrosinase (Mus musculus) (UniProt P11344).
T1 sequence (whole entry): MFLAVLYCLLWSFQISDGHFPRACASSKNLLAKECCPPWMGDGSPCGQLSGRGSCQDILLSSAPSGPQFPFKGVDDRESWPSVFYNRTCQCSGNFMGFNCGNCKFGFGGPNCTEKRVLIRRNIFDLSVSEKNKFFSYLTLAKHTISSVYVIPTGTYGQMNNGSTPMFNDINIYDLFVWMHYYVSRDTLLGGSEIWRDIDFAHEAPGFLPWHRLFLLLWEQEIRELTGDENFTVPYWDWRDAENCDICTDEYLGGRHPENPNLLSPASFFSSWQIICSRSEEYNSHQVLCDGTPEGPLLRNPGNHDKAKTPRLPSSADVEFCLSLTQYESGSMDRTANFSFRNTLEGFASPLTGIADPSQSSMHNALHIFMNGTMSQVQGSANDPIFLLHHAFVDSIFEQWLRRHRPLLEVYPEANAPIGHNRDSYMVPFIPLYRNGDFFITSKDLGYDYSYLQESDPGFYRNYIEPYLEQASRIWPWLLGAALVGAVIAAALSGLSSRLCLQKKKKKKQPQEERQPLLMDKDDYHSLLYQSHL
The assay can be described thus: Inhibition of tyrosinase activity in alpha-MSH-stimulated mouse B16 cells at 100 uM using L-tyrosine as substrate. It counts as cell-based. In short, it runs like this:
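Enzyme source: B16 cells stimulated 48 h with 10 nM α-MSH, sonicated on ice and centrifuged. Supernatant dialysed against 50 mM sodium phosphate, pH 6.8. Compound preincubated with the cell-free enzyme, then 5 mM L-tyrosine added as substrate. Initial rate of dopachrome formation followed at 475 nm. One unit converts 1 nmol L-tyrosine per min.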

For assay [4], the system named is Radical scavenging activity. In words: Antioxidant activity assessed as DPPH free radical scavenging activity after 30 mins. The format is functional. In short, it runs like this: as §2
The subject of assay [5] is B16. The assay can be described thus: Inhibition of alpha-MSH-induced melanin synthesis in mouse B16 cells grown in a 5% CO2-95% air atmosphere after 3 days. The format is functional, cell-based. Particulars: B16, 72 h. Summed up:
as §1

Assay [6] deals with T2, Tyrosinase (Mus musculus, UniProt P11344).
T2 sequence (P11344 whole entry): T1 sequence (whole entry)
In words: Inhibition of tyrosinase activity in alpha-MSH-stimulated mouse B16 cells using L-tyrosine as substrate. The format is cell-based. In short, it runs like this: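 Enzyme source: B16 cells stimulated 48 h with 10 nM α-MSH, sonicated on ice and centrifuged. Supernatant dialysed against 50 mM sodium phosphate, pH 6.8. Compound preincubated with the cell-free enzyme, then 5 mM L-tyrosine added as substrate. One unit converts 1 nmol L-tyrosine per min.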

For orientation: inhibition means the change of the read-out against control, counted positive when it falls. On to `Oc1cc(OCc2cccc(Cl)c2)cc(OCc2cccc(Cl)c2)c1`, for which, in assay [1], the inhibition at 10 µM was found to be 21%. In addition, the inhibition was determined as 22.1% in assay [2] and 1.5% in assay [3].

Take `Oc1cc(OCc2ccc(Cl)c(Cl)c2)cc(OCc2ccc(Cl)c(Cl)c2)c1`: in assay [1], at 10 µM the inhibition was 4%. For the same compound, the inhibition in assay [2] is 17%; in assay [3] it was 0%.

By EC50 is commonly meant the concentration at which the effect is half-maximal. Compound `Oc1ccc(OCc2ccccc2Cl)cc1` displayed an inhibition at 10 µM in assay [1] of 55%. The EC50 in assay [4] was 113 µM. Further, the inhibition in assay [2] amounted to 46.5%; in assay [3], 0%.

In general, IC50 refers to the concentration at which inhibition is half-maximal. Higher therefore signals weaker potency in that assay. On to `COc1cc(COc2ccc(O)cc2)cc(OC)c1`, for which, in assay [1], the inhibition at 10 µM was over 100%. The same compound registered an IC50 in assay [5] of 1.93 µM. In assay [4], the concentration for a half-maximal effect (EC50) is 76.3 µM. The inhibition in assay [2] was 54.1%; in assay [3] it was 0%.

With `Oc1cc(O)cc(OCc2ccc(Cl)c(Cl)c2)c1`, the inhibition at 10 µM in assay [1] turned out to be 15%. Also, in assay [6], inhibition was half-maximal at 66.4 µM (IC50). Further, the inhibition came to 37.3% in assay [2] and 66% in assay [3].

The compound `Oc1ccc(OCc2ccc(Cl)c(Cl)c2)cc1` showed an inhibition at 10 µM in assay [1] of 87%. The compound also had a half-inhibitory concentration (IC50) in assay [5] of 1.87 µM. Also, the inhibition in assay [2] was 33.2%; in assay [3], 9.5%.

`COc1cc(COc2cc(O)cc(OCc3cc(OC)cc(OC)c3)c2)cc(OC)c1` registered an inhibition at 10 µM in assay [1] of 6%. Also, the inhibition in assay [2] came out at 27.4%; in assay [3], 0%.

Take `Oc1ccc(OCc2ccc(F)cc2)cc1`: at 10 µM the inhibition in assay [1] was 42%. Further, in assay [4], the half-maximal effective concentration (EC50) was 102 µM. In addition, the inhibition in assay [2] was determined as 48.2%; in assay [3], 1.5%.

With `OC[C@H]1O[C@@H](Oc2ccc(O)cc2)[C@H](O)[C@@H](O)[C@@H]1O` [ARBUTIN], the midpoint of inhibition in assay [5], the IC50, lay at 99 µM.

With `Oc1ccc(OCc2cccc(Cl)c2)cc1`, the inhibition at 10 µM in assay [1] was found to be 78%. The half-inhibitory concentration (IC50) in assay [5] came out at 1.83 µM. Further, the half-maximal effective concentration (EC50) in assay [4] amounted to 76.8 µM. The inhibition is 54.7% in assay [2] and 1% in assay [3].

`Oc1cc(O)cc(OCc2cccc(Cl)c2)c1` displayed an inhibition at 10 µM in assay [1] of 18%. In addition, the concentration giving a half-maximal response (EC50) in assay [4] worked out at 119 µM. The same compound came in with a concentration for half-maximal inhibition (IC50) in assay [6] of 54.7 µM. Besides, the inhibition in assay [2] was 49%; in assay [3], 70.5%.

As to `O=C1O[C@H]([C@@H](O)CO)C(O)=C1O` [ASCORBIC ACID], the concentration for a half-maximal effect (EC50) in assay [4] was 26.2 µM. Further, the inhibition in assay [2] was 93.9%.

As for `COc1cc(COc2cc(O)cc(OC(C)=O)c2)cc(OC)c1`, the inhibition in assay [2] was determined as 1.7%.

For `COc1cc(COc2cc(O)cc(O)c2)cc(OC)c1`, in assay [1], 10 µM produced 19% inhibition. Also, in assay [4], the EC50 amounted to 129 µM. Also, the inhibition in assay [2] was 46.8%; in assay [3], 27.5%.

`Oc1cc(OCc2ccc(F)cc2)cc(OCc2ccc(F)cc2)c1` gave an inhibition at 10 µM in assay [1] of 12%. For the same compound, the figures for the inhibition in assay [2] and in assay [3] were 21.2% and 5.5%, respectively.

For `Oc1cc(O)cc(OCc2ccc(F)cc2)c1`, the inhibition at 10 µM in assay [1] was determined as 14%. Further, the half-maximal effective concentration (EC50) in assay [4] came to 140 µM. This compound registered a concentration for half-maximal inhibition (IC50) in assay [6] of 90 µM. Moreover, the results for the inhibition in assay [2] and in assay [3] were 46.6% and 55.5%, respectively.

In assay [1], `Oc1cc(OCc2ccccc2Cl)cc(OCc2ccccc2Cl)c1` returned an inhibition at 10 µM of 33%. Further, the inhibition in assay [2] turned out to be 15.6%; in assay [3], 3.5%.

Take `CC(=O)Oc1cc(O)cc(OCc2ccc(Cl)c(Cl)c2)c1`: the inhibition in assay [2] came to 8%.

Turning to `Oc1cc(O)cc(OCc2ccccc2Cl)c1`, in assay [1], at 10 µM the inhibition was 11%. Moreover, in assay [4], the half-maximal effective concentration (EC50) amounted to 165 µM. Further, the inhibition turned out to be 42.8% in assay [2] and 45.5% in assay [3].

Source of the values: ChEMBL document CHEMBL1765063, “Synthesis and anti-melanogenic activity of hydroxyphenyl benzyl ether analogues” (Bioorg Med Chem, 2011).
